According to ChEMBL document CHEMBL1132709, “Novel cyclopropapyrroloindole derivative (AT-3510) bearing methoxycarbonyl and trifluoromethyl groups” (J Med Chem, 1999):
In brackets after ≈: the same amount, converted by molar mass.

Columns and labels:
Mus musculus [1] = test: In vivo antitumor activity (0.800 mg/kg) is the measure of tumor growth inhibition of human tumor xenograft NUGC-3 (stomach) implanted sc in mice.; type: functional
How it was run: (§1)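 Tumor fragments (2–3 mm3) implanted sc into female BALB/cA Jcl-nu mice on day 0; single iv dose given once tumor volume reached about 100 mm3. Read-out is maximum tumor growth inhibition, as percentage versus untreated group.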

Mus musculus [2] = test: In vivo antitumor activity (0.845 mg/kg) is the measure of tumor growth inhibition of human tumor xenograft DLD-1 (colon) implanted sc in mice.; type: functional; how it was run: as §1
Mus musculus [3] = test: In vivo antitumor activity (0.845 mg/kg) is the measure of tumor growth inhibition of human tumor xenograft HCT116 (colon) implanted sc in mice.; type: functional; how it was run: as §1
Mus musculus [4] = test: In vivo antitumor activity is the measure of tumor growth inhibition of Colon 26 murine […] cells.; type: functional
How it was run: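 Colon 26 cells (10^6/mouse) inoculated sc into male CDF1 mice on day 0; single iv dose on day 7. Tumor growth inhibition expressed as percentage versus untreated group.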

Mus musculus [5] = test: In vivo concentration required to inhibit the Colon 26 murine […] cell growth by 50%; type: functional
[6] = Ratio between max dose within 10% body weight loss and tumor growth inhibition; type: functional
How it was run: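 Ratio of maximum dose within 10% body weight loss to the dose giving 50% tumor growth inhibition, in sc Colon 26-bearing mice dosed iv.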

Mus musculus [7] = test: In vivo antitumor activity (0.25 mg/Kg) is the measure of tumor growth inhibition of colon 26 murine […] cells.; type: functional
How it was run: (§2)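 Colon 26 cells (10^6/mouse) inoculated sc into male CDF1 mice on day 0; drug given iv on day 7. Read-out is percentage tumor growth inhibition versus the untreated group.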

HeLa = test: Concentration required to inhibit the growth of HeLaS3 human uterine cervix carcinoma cells by 50%; type: functional, cell-based
Mus musculus [8] = test: In vivo antitumor activity (0.5 mg/Kg) is the measure of tumor growth inhibition of colon 26 murine […] cells.; type: functional; how it was run: as §2
Mus musculus [9] = test: In vivo antitumor activity (0.125 mg/Kg) is the measure of tumor growth inhibition of colon 26 murine […] cells.; type: functional; how it was run: as §2
P338 = test: In vitro concentration required to inhibit the growth of […] murine leukemia cells by 50%; type: functional, cell-based; settings: Mus musculus
Mus musculus [10] = test: In vivo antitumor activity (0.25 mg/Kg) is the measure of increase in life span of mice bearing P388 murine leukemia cells; 2/2 cured mice (>60-day survivors); type: functional, organism-based

COC(=O)c1c(C(F)(F)F)[nH]c2c(OC(=O)N3CCN(C)CC3)cc3c(c12)[C@H](CCl)CN3C(=O)c1cc2cc(NC(=O)c3cc4ccccc4cn3)ccc2[nH]1
TGI (Mus musculus [1]): 97%
TGI (Mus musculus [2]): 76%
TGI (Mus musculus [3]): 77%
TGI (Mus musculus [4]): 93%
TGI50 (Mus musculus [5]): 0.082 mg/kg
Ratio [6]: 6.1

COC(=O)c1c(C(F)(F)F)[nH]c2c(OC(=O)N3CCN(C)CC3)cc3c(c12)[C@H](CCl)CN3C(=O)c1cc2cc(NC(=O)c3cc4c(OC)c(OC)c(OC)cc4cn3)ccc2[nH]1
TGI (Mus musculus [4]): 89%
TGI50 (Mus musculus [5]): 0.13 mg/kg
Ratio [6]: 3.9

COC(=O)c1c(C(F)(F)F)[nH]c2c(OC(=O)N3CCN(C)CC3)cc3c(c12)[C@H](CCl)CN3C(=O)c1cc2cc(NC(=O)c3cc4ccc(OC)cc4o3)ccc2[nH]1
TGI (Mus musculus [4]): 89%
TGI50 (Mus musculus [5]): 0.108 mg/kg
Ratio [6]: 4.6

COC(=O)c1c(C(F)(F)F)[nH]c2c(OC(=O)N3CCN(C)CC3)cc3c(c12)[C@H](CCl)CN3C(=O)c1cc2cc(NC(=O)c3cc4cc(OC)c(OC)c(OC)c4o3)ccc2[nH]1
TGI (Mus musculus [4]): 90%
TGI50 (Mus musculus [5]): 0.0533 mg/kg
Ratio [6]: 4.5

COC(=O)c1c(C(F)(F)F)[nH]c2c(O)cc3c(c12)[C@H](CCl)CN3C(=O)c1cc2cc(NC(=O)c3cc4ccc(OC)cc4cn3)ccc2[nH]1
TGI (Mus musculus [7]): 82%
IC50 (HeLa): 0.11 ng/mL (≈ 0.159 nM)

COC(=O)c1c(C(F)(F)F)[nH]c2c(O)cc3c(c12)[C@H](CCl)CN3C(=O)c1cc2cc(NC(=O)c3cc4c(OC)c(OC)c(OC)cc4[nH]3)ccc2[nH]1
TGI (Mus musculus [8]): 95%
IC50 (HeLa): 0.94 ng/mL (≈ 1.27 nM)

COC(=O)c1c(C(F)(F)F)[nH]c2c(OC(=O)N3CCN(C)CC3)cc3c(c12)[C@H](CCl)CN3C(=O)c1cc2cc(NC(=O)c3cc4cc(OC)ccc4o3)ccc2[nH]1.Cl
TGI (Mus musculus [4]): 86%
TGI50 (Mus musculus [5]): 0.148 mg/kg
Ratio [6]: 6.8

COC(=O)c1c(C(F)(F)F)[nH]c2c(OC(=O)N3CCN(C)CC3)cc3c(c12)[C@H](CBr)CN3C(=O)c1cc2cc(OC)c(OC)c(OC)c2[nH]1
Ratio [6]: 11.7

COC(=O)c1c(C(F)(F)F)[nH]c2c1[C@@]13C[C@@H]1CN(C(=O)c1cc4cc(NC(=O)c5cc6ccccc6o5)ccc4[nH]1)C3=CC2=O
Ratio [6]: 4.3

COC(=O)c1c(C(F)(F)F)[nH]c2c(O)cc3c(c12)[C@H](CCl)CN3C(=O)c1cc2cc(NC(=O)c3cc4ccccc4cn3)ccc2[nH]1 (racemic)
TGI (Mus musculus [7]): 82%
IC50 (HeLa): 0.24 ng/mL (≈ 0.363 nM)

COC(=O)c1c(C(F)(F)F)[nH]c2c(O)cc3c(c12)[C@H](CCl)CN3C(=O)c1cc2cc(NC(=O)c3cc4cccc(OC)c4o3)ccc2[nH]1 (racemic)
TGI (Mus musculus [8]): 96%
IC50 (HeLa): 0.51 ng/mL (≈ 0.749 nM)

COC(=O)c1c(C(F)(F)F)[nH]c2c(O)cc3c(c12)[C@H](CCl)CN3C(=O)c1cc2cc(NC(=O)c3ccc4ccccc4c3)ccc2[nH]1 (racemic)
TGI (Mus musculus [8]): 84%
IC50 (HeLa): 0.22 ng/mL (≈ 0.333 nM)

COC(=O)c1c(C(F)(F)F)[nH]c2c(O)cc3c(c12)[C@H](CCl)CN3C(=O)c1cc2cc(NC(=O)c3cc4cc(OC)c(OC)c(OC)c4o3)ccc2[nH]1 (racemic)
TGI (Mus musculus [9]): 74%
IC50 (HeLa): 0.17 ng/mL (≈ 0.229 nM)

COC(=O)c1c(C(F)(F)F)[nH]c2c1[C@@]13C[C@@H]1CN(C(=O)c1cc4cc(NC(=O)c5cc6ccccc6o5)ccc4[nH]1)C3=CC2=O (racemic)
IC50 (P338): 0.53 ng/mL (≈ 0.862 nM)

COC(=O)c1c(C(F)(F)F)[nH]c2c(O)cc3c(c12)[C@H](CCl)CN3C(=O)c1cc2cc(NC(=O)c3cc4c(OC)cccc4o3)ccc2[nH]1 (racemic)
TGI (Mus musculus [8]): 83%
IC50 (HeLa): 0.87 ng/mL (≈ 1.28 nM)

COC(=O)c1c(C(F)(F)F)[nH]c2c(O)cc3c(c12)[C@H](CCl)CN3C(=O)c1cc2cc(OC)c(OC)c(OC)c2[nH]1 (racemic)
IC50 (HeLa): 0.25 ng/mL (≈ 0.43 nM)

COC(=O)c1c(C(F)(F)F)[nH]c2c(O)cc3c(c12)[C@H](CCl)CN3C(=O)c1cc2cc(NC(=O)c3cc4cc(OC)c(OC)c(OC)c4[nH]3)ccc2[nH]1 (racemic)
TGI (Mus musculus [7]): 83%
IC50 (HeLa): 0.2 ng/mL (≈ 0.27 nM)

COC(=O)c1c(C(F)(F)F)[nH]c2c1[C@@]13C[C@@H]1CN(C(=O)c1cc4cc(NC(=O)c5cc6ccccc6[nH]5)ccc4[nH]1)C3=CC2=O (racemic)
ILS (Mus musculus [10]): 2/2 cured mice (>60-day survivors)
IC50 (P338): 0.86 ng/mL (≈ 1.4 nM)
